Experiments:
[1] = Inhibition of AP-1 and NF-kB mediated transcriptional activation in Jurkat T-cells; type: functional, cell-based; conditions: Homo sapiens
In short: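 Jurkat T-cell luciferase reporter lines, stably transfected with either an NF-kB site (MHC promoter) fused to a minimal SV-40 promoter, or an AP-1 site (collagenase promoter). Cells at 1×10⁶/mL in medium with 10% serum-plus were plated 18 h ahead. Compound in 0.2% DMSO/H₂O was added for 0.5 h at 37 °C, then PMA plus PHA (1 ug/mL) for 5 h. Lysate luminescence was read; IC50 is 50% of control luciferase.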

Caco-2 = test: Caco-2 permeability coefficient value was determined

Structure (SMILES)	IC50 [1]	Pc (Caco-2)
COc1cccc2c(NN3C(=O)C=C(C)C3=O)nc(-c3cccs3)nc12	50 nM	
COc1cccc2nc(C(F)(F)F)nc(NN3C(=O)C=C(C)C3=O)c12	10 nM	1.49 ×10⁻⁶ cm/s
CC1=CC(=O)N(Nc2nc(-c3cccs3)nc3cc(N4CCOCC4)ccc23)C1=O	200 nM	
CC1=CC(=O)N(Nc2nc(-c3cccs3)nc3ccc(Cl)cc23)C1=O	20 nM	
CC1=CC(=O)N(Nc2nc(-c3cccs3)nc3cccc(C)c23)C1=O	20 nM	
CC1=CC(=O)N(Nc2nc(C(F)(F)F)nc3cc(N(C)C)ccc23)C1=O	20 nM	1.68 ×10⁻⁶ cm/s
CC1=CC(=O)N(Nc2nc(-c3ccccc3)nc3ccccc23)C1=O	100 nM	
CC1=CC(=O)N(Nc2nc(-c3cccs3)nc3ccccc23)C1=O	60 nM	
CSc1ccc2nc(C(F)(F)F)nc(NN3C(=O)C=C(C)C3=O)c2c1	80 nM	
CC1=CC(=O)N(Nc2nc(-c3cccs3)nc3cc(N(C)C)ccc23)C1=O	40 nM	1.41 ×10⁻⁶ cm/s
COc1ccc2c(NN3C(=O)C=C(C)C3=O)nc(-c3cccs3)nc2c1	20 nM	
COc1ccc2nc(C(F)(F)F)nc(NN3C(=O)C=C(C)C3=O)c2c1	30 nM	
CC1=CC(=O)N(Nc2nc(C(F)(F)F)nc3ccccc23)C1=O	100 nM	
CC1=CC(=O)N(Nc2nc(-c3cccs3)nc3cccc(F)c23)C1=O	50 nM	
CC1=CC(=O)N(Nc2nc(C(F)(F)F)nc3ccc(S(C)(=O)=O)cc23)C1=O	9000 nM	
COc1ccc2nc(-c3cccs3)nc(NN3C(=O)C=C(C)C3=O)c2c1	3 nM	1.62 ×10⁻⁶ cm/s
CC1=CC(=O)N(Nc2nc(C(F)(F)F)nc3cccc(C)c23)C1=O	400 nM	
COc1cc2nc(-c3cccs3)nc(NN3C(=O)C=C(C)C3=O)c2cc1OC	50 nM	
COc1cccc2nc(-c3cccs3)nc(NN3C(=O)C=C(C)C3=O)c12 [AS-602868]	8 nM	14.1 ×10⁻⁶ cm/s
CC1=CC(=O)N(Nc2nc(C(F)(F)F)nc3ccc([S+](C)[O-])cc23)C1=O (stereo not drawn)	1000 nM	
CC1=CC(=O)N(Nc2nc(C(F)(F)F)nc3cc(N4CCCCC4)ccc23)C1=O	200 nM	
CC1=CC(=O)N(Nc2nc(C(F)(F)F)nc3ccc(O)cc23)C1=O	100 nM	
COc1cc2c(NN3C(=O)C=C(C)C3=O)nc(-c3cccs3)nc2c(OC)c1OC	40 nM	

From ChEMBL document CHEMBL1136441, “The design and synthesis of novel orally active inhibitors of AP-1 and NF-kappaB mediated transcriptional activation. SAR of in vitro and in vivo studies” (Bioorg Med Chem Lett, 2003)
